Measurements as given in ChEMBL document CHEMBL3352339, “Implications of N-capped urea/thiourea and C-capped 3-(1-piperazinyl)-1,2-benzisothiazole with bridging Gly-Val/Phe-Gly-Val-Pro as therapeutic targets” (Eur J Med Chem, 2014).
pIC50: −log10 of the molar value. Converted amounts (≈) assume the structure as drawn. Starred links: 1 amine or outer side, 2 acyl side, 3 side chain; linkers in the order of their positions; H or OH if unused. Residues, ends and D or L forms follow the SMILES beside them. *: point of attachment. Thiocarbamoyl(N-2-FPh) = Fc1ccccc1NC(=S)*; X1 = c1ccc2c(N3CCN(*)CC3)nsc2c1; NH(4-F-phenyl) = Fc1ccc(N*)cc1; NH(2-F-phenyl) = Fc1ccccc1N*; X2 = Fc1ccc(NC(=S)*)cc1; Boc = CC(C)(C)OC(=O)*; CO = O=C([*:1])[*:2]

Assays:
[1] = Inhibition of sheep stomach parietal cells gastric H+/K+-ATPase activity assessed as reduction in inorganic phosphorus production by Fiske Subbarow's method; type: tissue-based, Ovis aries; settings: for pIC50: read-out: IC50
In short: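 Inhibition of purified H+/K+-ATPase, with omeprazole as the reference. IC50 is the mean of triplicate runs.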

[2] = molecular target: Urease (Canavalia ensiformis, UniProt P07374); test: Inhibition of jack bean urease assessed as reduction in ammonia production incubated at 30 degC for 15 mins by indophenol method
Urease, sequence (P07374 whole entry): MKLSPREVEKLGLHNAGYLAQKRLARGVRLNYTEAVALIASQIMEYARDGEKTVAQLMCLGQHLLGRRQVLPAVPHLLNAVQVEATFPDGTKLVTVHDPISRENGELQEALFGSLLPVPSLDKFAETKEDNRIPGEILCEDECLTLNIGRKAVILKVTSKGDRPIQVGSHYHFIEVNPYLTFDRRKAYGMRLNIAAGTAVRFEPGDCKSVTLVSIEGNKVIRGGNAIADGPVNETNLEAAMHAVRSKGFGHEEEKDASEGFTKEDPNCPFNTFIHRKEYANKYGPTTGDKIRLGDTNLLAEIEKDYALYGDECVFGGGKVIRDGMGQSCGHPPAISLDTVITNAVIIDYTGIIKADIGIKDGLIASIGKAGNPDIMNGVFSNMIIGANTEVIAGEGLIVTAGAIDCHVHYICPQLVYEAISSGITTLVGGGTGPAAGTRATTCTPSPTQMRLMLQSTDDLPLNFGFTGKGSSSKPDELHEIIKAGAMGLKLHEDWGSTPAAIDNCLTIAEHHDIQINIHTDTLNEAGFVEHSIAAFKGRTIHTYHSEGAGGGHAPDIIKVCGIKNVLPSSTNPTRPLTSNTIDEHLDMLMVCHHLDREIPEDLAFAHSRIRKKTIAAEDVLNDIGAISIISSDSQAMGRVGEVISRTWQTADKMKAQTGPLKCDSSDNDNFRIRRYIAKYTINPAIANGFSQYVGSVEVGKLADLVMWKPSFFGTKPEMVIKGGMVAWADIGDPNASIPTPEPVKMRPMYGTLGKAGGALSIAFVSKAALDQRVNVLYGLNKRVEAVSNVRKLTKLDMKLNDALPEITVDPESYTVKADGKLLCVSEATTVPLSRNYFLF
In short: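 Inhibition of jack bean urease, with thiourea as the reference standard. IC50 values are the average of triplicate runs.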

[3] = system: Staphylococcus; test: Antibacterial activity against Coagulase positive Staphylococcus incubated for 24 hrs by agar microdilution method; type: functional
[4] = system: Aspergillus flavus; test: Antifungal activity against Aspergillus flavus at 50 ug/mL incubated for 3 days by agar well diffusion method; type: functional; settings: 72 h, read-out: IZ
In short: (§1)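 Fungal growth inhibition measured by agar well diffusion, with bavistin as the reference. Records the mean inhibition-zone diameter (mm) around each well.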

[5] = system: Klebsiella pneumoniae; test: Antibacterial activity against Klebsiella pneumoniae incubated for 24 hrs by agar microdilution method; type: functional
[6] = system: Aspergillus flavus; test: Antifungal activity against Aspergillus flavus incubated for 48 to 72 hrs by agar microdilution method; type: functional
In short: (§2)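 MIC by microdilution against the fungal strain, limited to compounds showing significant zones in the diffusion assay. Bavistin was used as the reference.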

[7] = system: Escherichia coli; test: Antibacterial activity against Escherichia coli incubated for 24 hrs by agar microdilution method; type: functional
[8] = system: Xanthomonas oryzae; test: Antibacterial activity against Xanthomonas oryzae at 50 ug/mL incubated for 24 hrs by agar well diffusion method; type: functional; settings: read-out: IZ
[9] = system: Escherichia coli; test: Antibacterial activity against Escherichia coli at 50 ug/mL incubated for 24 hrs by agar well diffusion method; type: functional; settings: read-out: IZ
In short: (§3)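 Agar well diffusion against the bacterial isolate, with streptomycin as the reference drug. Read-out is the average diameter (mm) of the growth-inhibition zone around the well.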

[10] = system: Fusarium verticillioides; test: Antifungal activity against Fusarium moniliforme at 50 ug/mL incubated for 3 days by agar well diffusion method; type: functional; settings: 72 h, read-out: IZ; in short: as §1
[11] = system: Fusarium oxysporum; test: Antifungal activity against Fusarium oxysporum at 50 ug/mL incubated for 3 days by agar well diffusion method; type: functional; settings: 72 h, read-out: IZ; in short: as §1
[12] = Antiglycation activity using bovine serum albumin incubated at 37 degC for 7 days by spectrofluorimetry; type: physicochemical
In short: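 Glycation of bovine serum albumin, with rutin as the reference standard. IC50 values are averages of triplicate runs.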

[13] = system: Aspergillus niger; test: Antifungal activity against Aspergillus niger at 50 ug/mL incubated for 3 days by agar well diffusion method; type: functional; settings: 72 h, read-out: IZ; in short: as §1
[14] = system: Staphylococcus; test: Antibacterial activity against Coagulase positive Staphylococcus at 50 ug/mL incubated for 24 hrs by agar well diffusion method; type: functional; settings: read-out: IZ; in short: as §3
[15] = system: Aspergillus niger; test: Antifungal activity against Aspergillus niger incubated for 48 to 72 hrs by agar microdilution method; type: functional; in short: as §2
[16] = system: Fusarium oxysporum; test: Antifungal activity against Fusarium oxysporum incubated for 48 to 72 hrs by agar microdilution method; type: functional; in short: as §2
[17] = system: Fusarium verticillioides; test: Antifungal activity against Fusarium moniliforme incubated for 48 to 72 hrs by agar microdilution method; type: functional; in short: as §2
[18] = system: Klebsiella pneumoniae; test: Antibacterial activity against Klebsiella pneumoniae at 50 ug/mL incubated for 24 hrs by agar well diffusion method; type: functional; settings: read-out: IZ; in short: as §3
[19] = system: Xanthomonas oryzae; test: Antibacterial activity against Xanthomonas oryzae incubated for 24 hrs by agar microdilution method; type: functional

Row | SMILES | pIC50 [1] | pIC50 [2] | MIC [3] [µg/mL] | zone of inhibition at 50 µg/mL [4] [mm] | MIC [5] [µg/mL] | MIC [6] [µg/mL] | MIC [7] [µg/mL] | zone of inhibition at 50 µg/mL [8] [mm] | zone of inhibition at 50 µg/mL [9] [mm] | zone of inhibition at 50 µg/mL [10] [mm] | zone of inhibition at 50 µg/mL [11] [mm] | pIC50 [12] | zone of inhibition at 50 µg/mL [13] [mm] | zone of inhibition at 50 µg/mL [14] [mm] | MIC [15] [µg/mL] | MIC [16] [µg/mL] | MIC [17] [µg/mL] | IC50 [1] | zone of inhibition at 50 µg/mL [18] [mm] | MIC [19] [µg]
1 | CC(C)[C@H](NC(=O)CNC(=O)[C@H](Cc1ccccc1)NC(=O)CNC(=O)Nc1ccccc1F)C(=O)N1CCC[C@H]1C(=O)N1CCN(c2nsc3ccccc23)CC1 ({NH(2-F-phenyl)-CO}-GFGVP-X1) | 3.96 | 4.39 | 12.2 (≈ 15 µM) | 28 | 12.2 (≈ 15 µM) | 14.2 (≈ 17.5 µM) | 12.8 (≈ 15.7 µM) | 28 | 30 | 26 | 29 | 4.28 | 29 | 29 | 14 (≈ 17.2 µM) | 14 (≈ 17.2 µM) | 10 (≈ 12.3 µM) |  |  | 
2 | CC(C)[C@H](NC(=O)CNC(=O)OC(C)(C)C)C(=O)NCC(=O)N[C@H](C(=O)N1CCC[C@H]1C(=O)N1CCN(c2nsc3ccccc23)CC1)C(C)C (Boc-GVGVP-X1) |  | 3.53 |  | 4 |  |  |  | 4 | 6 | 5 | 6 | 3.60 | 5 | 5 |  |  |  | Not Active | 40.3 | 
3 | CN[C@@H]1[C@H](O[C@H]2[C@H](O[C@H]3[C@H](O)[C@@H](O)[C@H](N=C(N)N)[C@@H](O)[C@@H]3N=C(N)N)O[C@@H](C)[C@]2(O)C=O)O[C@@H](CO)[C@H](O)[C@H]1O [STREPTOMYCIN] |  |  | 21 (≈ 36.1 µM) |  | 20 (≈ 34.4 µM) |  | 22 (≈ 37.8 µM) | 11 | 14 |  |  |  |  | 13 |  |  |  |  |  | 18
4 | CC(C)[C@H](NC(=O)CNC(=S)Nc1ccccc1F)C(=O)NCC(=O)N[C@H](C(=O)N1CCC[C@H]1C(=O)N1CCN(c2nsc3ccccc23)CC1)C(C)C ({Thiocarbamoyl(N-2-FPh)}-GVGVP-X1) | 4.04 | 4.40 | 15.5 (≈ 19.8 µM) | 29 | 16 (≈ 20.5 µM) | 16.5 (≈ 21.1 µM) | 14.2 (≈ 18.2 µM) | 24 | 27 | 31 | 30 | 4.30 | 30 | 27 | 15.2 (≈ 19.5 µM) | 15.2 (≈ 19.5 µM) | 13 (≈ 16.6 µM) |  |  | 
5 | CC(C)[C@H](NC(=O)CNC(=O)Nc1ccccc1F)C(=O)NCC(=O)N[C@H](C(=O)N1CCC[C@H]1C(=O)N1CCN(c2nsc3ccccc23)CC1)C(C)C ({NH(2-F-phenyl)-CO}-GVGVP-X1) | 4.00 | 4.38 | 16.8 (≈ 21.9 µM) | 24 | 17 (≈ 22.2 µM) | 17.8 (≈ 23.2 µM) | 15.8 (≈ 20.6 µM) | 23 | 25 | 26 | 22 | 4.27 | 25 | 25 | 16.8 (≈ 21.9 µM) | 16.8 (≈ 21.9 µM) | 15.5 (≈ 20.2 µM) |  |  | 
6 | CC(C)[C@H](NC(=O)CNC(=O)[C@H](Cc1ccccc1)NC(=O)CNC(=S)Nc1ccccc1F)C(=O)N1CCC[C@H]1C(=O)N1CCN(c2nsc3ccccc23)CC1 ({Thiocarbamoyl(N-2-FPh)}-GFGVP-X1) | 3.99 | 4.42 | 11.2 (≈ 13.6 µM) | 30 | 10.8 (≈ 13 µM) | 13 (≈ 15.7 µM) | 11 (≈ 13.3 µM) | 31 | 32 | 28 | 31 | 4.32 | 31 | 31 | 12.8 (≈ 15.4 µM) | 13 (≈ 15.7 µM) | 9.25 (≈ 11.1 µM) |  |  | 11
7 | CC(C)[C@H](NC(=O)CNC(=S)Nc1ccc(F)cc1)C(=O)NCC(=O)N[C@H](C(=O)N1CCC[C@H]1C(=O)N1CCN(c2nsc3ccccc23)CC1)C(C)C (X2-GVGVP-X1) | 4.12 | 4.46 | 10.8 (≈ 13.7 µM) | 34 | 10 (≈ 12.8 µM) | 12.8 (≈ 16.3 µM) | 10.2 (≈ 13.1 µM) | 29 | 32 | 35 | 35 | 4.47 | 35 | 31 | 10.5 (≈ 13.4 µM) | 13.2 (≈ 16.9 µM) | 11 (≈ 14.1 µM) |  |  | 9.5
8 | CC(C)[C@H](NC(=O)CNC(=O)Nc1ccc(F)cc1)C(=O)NCC(=O)N[C@H](C(=O)N1CCC[C@H]1C(=O)N1CCN(c2nsc3ccccc23)CC1)C(C)C ({NH(4-F-phenyl)-CO}-GVGVP-X1) | 4.11 | 4.41 | 13.2 (≈ 17.3 µM) | 32 | 11.2 (≈ 14.7 µM) | 14.5 (≈ 18.9 µM) | 12.8 (≈ 16.6 µM) | 27 | 30 | 34 | 30 | 4.40 | 33 | 29 | 11.8 (≈ 15.3 µM) | 14.5 (≈ 18.9 µM) | 13.5 (≈ 17.6 µM) |  |  | 10.5
9 | CC(C)[C@H](NC(=O)CNC(=O)[C@H](Cc1ccccc1)NC(=O)CNC(=S)Nc1ccc(F)cc1)C(=O)N1CCC[C@H]1C(=O)N1CCN(c2nsc3ccccc23)CC1 (X2-GFGVP-X1) | 4.14 | 4.48 | 9 (≈ 10.8 µM) | 36 | 8.5 (≈ 10.2 µM) | 10.2 (≈ 12.3 µM) | 9 (≈ 10.8 µM) | 34 | 35 | 36 | 35 | 4.38 | 35 | 35 | 9.75 (≈ 11.7 µM) | 11 (≈ 13.3 µM) | 9.75 (≈ 11.7 µM) |  |  | 7.5
10 | CC(C)[C@H](NC(=O)CNC(=O)[C@H](Cc1ccccc1)NC(=O)CNC(=O)Nc1ccc(F)cc1)C(=O)N1CCC[C@H]1C(=O)N1CCN(c2nsc3ccccc23)CC1 ({NH(4-F-phenyl)-CO}-GFGVP-X1) | 4.10 | 4.46 | 11.2 (≈ 13.8 µM) | 31 | 9.25 (≈ 11.4 µM) | 11 (≈ 13.5 µM) | 11 (≈ 13.5 µM) | 31 | 33 | 31 | 32 | 4.36 | 30 | 32 | 10.5 (≈ 12.9 µM) | 12.2 (≈ 15 µM) | 11 (≈ 13.5 µM) |  |  | 8.75
